Experimental data taken from ChEMBL document CHEMBL4196006, “Aryl thiosemicarbazones for the treatment of trypanosomatidic infections” (Eur J Med Chem, 2018).

Tests used:
[1] = Selectivity ratio of EC50 for Trypanosoma cruzi amastigote form to EC50 for Trypanosoma brucei Lister 427 bloodstream form; assay type: functional
CYP1A2 = target: T1, CYP1A2 (Homo sapiens, UniProt P05177); test: Inhibition of human microsomal CYP1A2 expressed in baculovirus infected BTI-TN-5B1-4 cells at 10 uM incubated for 30 mins by luciferase assay relative to control; assay type: ADME
T1 sequence (P05177 whole entry): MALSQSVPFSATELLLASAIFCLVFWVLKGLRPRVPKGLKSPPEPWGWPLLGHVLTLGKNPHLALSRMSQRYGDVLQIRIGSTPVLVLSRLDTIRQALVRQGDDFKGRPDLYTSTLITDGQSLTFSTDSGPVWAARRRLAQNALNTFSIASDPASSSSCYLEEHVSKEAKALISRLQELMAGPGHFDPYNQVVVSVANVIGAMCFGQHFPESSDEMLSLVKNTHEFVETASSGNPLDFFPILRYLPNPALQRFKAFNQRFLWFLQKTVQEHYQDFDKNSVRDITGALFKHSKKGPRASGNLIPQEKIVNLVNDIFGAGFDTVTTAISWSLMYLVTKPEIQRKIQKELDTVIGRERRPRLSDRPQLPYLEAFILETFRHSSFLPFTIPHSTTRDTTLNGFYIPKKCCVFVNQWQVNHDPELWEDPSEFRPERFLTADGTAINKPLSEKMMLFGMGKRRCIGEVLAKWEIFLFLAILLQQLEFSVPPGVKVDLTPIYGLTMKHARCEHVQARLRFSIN
Procedure, shortened: (§1)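 CYP1A2, 2C9, 2C19, 2D6 and 3A4 in microsomes from baculovirus-infected insect cells, each with a P450-Glo luminogenic substrate. Inhibition read as loss of light; single-point at 10 μM, triplicate.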

[2] = Cytotoxicity against human THP1 cells assessed as viable cells at 100 uM after 72 hrs by MTT assay relative to control; assay type: cell-based, THP-1; details: read-out: Activity
Procedure, shortened: (§2)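 THP-1-derived macrophages exposed to compounds for 72 h, tested at 100 μM or in dose-response; viability read by MTT colorimetric assay.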

Trypanosoma brucei [3] = test: Antitrypanosomal activity against Trypanosoma brucei Lister 427 bloodstream form assessed as parasite growth inhibition at 50 uM after 72 hrs by SYBR Green assay relative to control; assay type: functional; details: Lister 427, 72 h, read-out: GI
CYP2C19 = CYP2C19 (Homo sapiens, UniProt P33261); test: Inhibition of human microsomal CYP2C19 expressed in baculovirus infected BTI-TN-5B1-4 cells at 10 uM incubated for 30 mins by luciferase assay relative to control; assay type: ADME; procedure, shortened: as §1
Trypanosoma brucei [4] = test: Antitrypanosomal activity against Trypanosoma brucei Lister 427 bloodstream form at 6:1 methotrexate to test compound ratio after 72 hrs by resazurin dye-based assay; assay type: functional, organism-based; details: Lister 427, 72 h
[5] = Cytotoxicity against human THP1 cells assessed as decrease in viable cells after 72 hrs by MTT assay; assay type: cell-based, THP-1; details: THP1 cells; procedure, shortened: as §2
Leishmania infantum = test: Antileishmanial activity against Leishmania infantum amastigote form after 72 hrs by steady-Glo reagent based assay; assay type: functional, organism-based
Procedure, shortened: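 Intramacrophage L. infantum amastigotes in THP-1-derived macrophages, tested at 50 μM or in dose-response. Plates held 72 h at 37 °C, 5% CO2. Medium was replaced by PBS, macrophages lysed, and parasites read by Steady-Glo luminescence. High-content imaging gave host cell number, infection ratio (infected/total cells) and parasites per infected cell. Values are means of at least two independent experiments.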

Trypanosoma brucei [6] = test: Antitrypanosomal activity against Trypanosoma brucei Lister 427 bloodstream form at 30:1 methotrexate to test compound ratio after 72 hrs by resazurin dye-based assay; assay type: functional, organism-based; details: Lister 427, 72 h
[7] = Selectivity index, ratio of CC50 for human U2OS cells to EC50 for Trypanosoma cruzi amastigote form; assay type: toxicity; details: read-out: Ratio CC50/EC50
Procedure, shortened: (§3)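 Selectivity index = CC50 in the human host or cytotoxicity cell line divided by parasite EC50.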

[8] = Cytotoxicity against human U2OS cells assessed as decrease in viable cells after 72 hrs by cell number count in anti-T. cruzi high content imaging assay; details: U2OS cells
[9] = Selectivity index, ratio of CC50 for human THP1 cells to EC50 for Leishmania infantum amastigote form; assay type: toxicity; details: read-out: Ratio CC50/EC50; procedure, shortened: as §3

Chain of CYP2C19 (P33261 whole entry): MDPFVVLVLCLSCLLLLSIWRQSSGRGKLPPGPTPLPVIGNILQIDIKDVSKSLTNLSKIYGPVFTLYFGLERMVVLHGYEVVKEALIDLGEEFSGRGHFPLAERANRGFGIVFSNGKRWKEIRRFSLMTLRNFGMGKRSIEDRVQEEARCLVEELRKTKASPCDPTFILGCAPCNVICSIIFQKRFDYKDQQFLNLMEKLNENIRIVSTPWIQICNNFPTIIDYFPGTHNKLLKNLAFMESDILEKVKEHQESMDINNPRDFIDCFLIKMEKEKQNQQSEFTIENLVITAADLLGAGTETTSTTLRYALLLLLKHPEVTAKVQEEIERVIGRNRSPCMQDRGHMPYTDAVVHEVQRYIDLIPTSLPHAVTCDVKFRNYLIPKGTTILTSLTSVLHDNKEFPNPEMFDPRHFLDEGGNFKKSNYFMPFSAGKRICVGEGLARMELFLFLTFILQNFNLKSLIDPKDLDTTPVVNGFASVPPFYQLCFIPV

## COc1ccc(-c2cccc(/C=N/NC(N)=S)c2)cc1OC
[1]
  Ratio EC50: 4
CYP1A2
  inhibition at 0.5 h, 10 µM: 64.7%
[2]
  viability at 72 h, 100 µM: 40.9%
Trypanosoma brucei [3]
  inhibition of growth at 50 µM: 93.9%
CYP2C19
  inhibition at 0.5 h, 10 µM: 22.2%
Trypanosoma brucei [4]
  EC50: 0.59 µM

## NC(=S)N/N=C/c1ccc(OCc2ccc(Cl)c(Cl)c2)cc1
[5]
  CC50 at 72 h: 82 µM
CYP1A2
  inhibition at 0.5 h, 10 µM: 26.8%
Leishmania infantum
  EC50: 6.14 µM
Trypanosoma brucei [6]
  EC50: 0.11 µM
[2]
  viability at 72 h, 100 µM: 38.8%
[7]
  selectivity ratio: 55
[8]
  CC50 at 72 h: 72 µM
Trypanosoma brucei [3]
  inhibition of growth at 50 µM: 100%
CYP2C19
  inhibition at 0.5 h, 10 µM: 10.4%
[9]
  selectivity ratio: 13
